Results published in ChEMBL document CHEMBL1134549, “Original 2-alkylamino-6-halogenoquinazolin-4(3H)-ones and K(ATP) channel activity” (J Med Chem, 2001).

What was measured:
[1] = species on record: Cavia porcellus; test: In vitro inhibition electrically stimulated guinea pig ileum segment contraction.; assay type: functional
Procedure, shortened: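 Coaxial electrical stimulation with rectangular pulses (0.5 ms, 0.1 Hz, 5–25 V); isometric contraction recording. Drugs added at increasing concentrations until maximal effect.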

[2] = species on record: Rattus norvegicus; test: In vitro inhibition of 30 mM KCl-induced contraction of rat aorta rings.; assay type: functional
[3] = species on record: Rattus norvegicus; test: Myorelaxant activity as percentage residual contractile activity in rat uterus at 10 uM concentration.; assay type: functional
Procedure, shortened: (§1)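 Uterus from fed Wistar rats (150–200 g) pretreated the day before with diethylstilboestrol dipropionate i.m. Tissue superfused at 37 °C. Contractions induced by 20 mU oxytocin injections at 10 min intervals, scored as AUC. Baseline (100%) is the mean of the last three constant responses. Each drug concentration tested with at least three injections; mean AUC expressed as percent of the drug-free response.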

[4] = species on record: Rattus norvegicus; test: Myorelaxant activity as percentage residual contractile activity in rat uterus at 50 uM concentration.; assay type: functional; procedure, shortened: as §1
[5] = species on record: Rattus norvegicus; test: In vitro percentage residual insulin secretion at 50 uM dose from rat pancreatic islets incubated in the presence of 16.7 mM glucose.; assay type: functional
Procedure, shortened: (§2)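 Islets from fed Wistar rats (180–220 g), groups of 10, preincubated 30 min at 37 °C in salt medium with 2.8 mM glucose and 0.5% dialyzed albumin under O2/CO2. Then incubated 90 min at 37 °C with 16.7 mM glucose plus drug. Insulin measured by radioimmunoassay against a rat insulin standard; reported as percentage residual release.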

[6] = species on record: Rattus norvegicus; test: Percentage residual insulin secretion at 10 uM dose from pancreatic islets incubated in the presence of 16.7 mM glucose; assay type: functional; procedure, shortened: as §2
[7] = species on record: Rattus norvegicus; test: Percentage residual insulin secretion at 1 uM dose from pancreatic islets incubated in the presence of 16.7 mM glucose; assay type: functional; procedure, shortened: as §2
[8] = species on record: Rattus norvegicus; test: Myorelaxant activity in rat aorta in the presence 80 mM KCL.; assay type: functional
Procedure, shortened: (§3)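 Endothelium-denuded transverse aortic rings (3–4 mm) from fed Wistar rats (250–300 g) held under 2 g tension in Krebs-bicarbonate at 37 °C, 95% O2/5% CO2. After 60 min equilibration, contracted with 30 mM or 80 mM KCl; drugs added cumulatively to maximal relaxation, with or without glibenclamide throughout (1 or 10 μM).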

[9] = Myorelaxant activity in rat aorta with 1 uM glibenclamide and 30 mM KCL; assay type: functional, tissue-based; procedure, shortened: as §3
[10] = Myorelaxant activity in rat aorta with 10 uM glibenclamide and 30 mM KCL; assay type: functional, tissue-based; procedure, shortened: as §3

IC50 [1] [µM]	IC50 [2] [µM]	IC50 [8] [µM]	IC50 [9] [µM]	IC50 [10] [µM]	Compound	Activity [3] [%]	Activity [4] [%]	Secretion [5] [%]	Secretion [6] [%]	Secretion [7] [%]
13.2	1.7	–	–	–	C[C@H](Nc1nc(O)c2cc(Cl)ccc2n1)c1ccccc1	92.4	44.9	12.9	76.9	–
20.2	2.8	–	–	–	C[C@@H](Nc1nc(O)c2cc(Cl)ccc2n1)c1ccccc1	120	46.5	35	–	–
–	7.6	–	–	–	Oc1nc(NCc2ccccc2)nc2ccc(Br)cc12	76.8	76.6	75.7	–	–
–	12.4	–	–	–	CC(Nc1nc(O)c2ccccc2n1)C(C)(C)C (configuration not stated)	–	–	50.9	–	–
26	3.9	–	–	–	Oc1nc(NCC2CCCCC2)nc2ccc(I)cc12	96.8	97.9	10	65.4	–
> 300	154	–	–	–	CC(C)C(C)NC1=NS(=O)(=O)c2cnccc2N1 (configuration not stated)	–	–	7.1	26.8	70.5
8.2	5.6	18.1	> 30	> 30	C[C@@H](Nc1nc(O)c2cc(Cl)ccc2n1)C1CCCCC1	108	90.7	16.5	62.1	–
8.7	1.4	–	–	–	Oc1nc(NCc2ccccc2)nc2ccc(I)cc12	106	106	82.8	–	–
–	67.3	–	–	–	CC(C)Nc1nc(O)c2ccccc2n1	–	–	45.6	–	–
44.7	13.8	–	–	–	CCC(C)Nc1nc(O)c2cc(Cl)ccc2n1 (configuration not stated)	–	–	6	53.2	84.9
74.1	17.3	34.3	–	–	CC(C)Nc1nc(O)c2cc(Cl)ccc2n1	78.7	61	6.6	55.1	80.7
59.2	16.3	–	–	–	CC(C)C(C)Nc1nc(O)c2cc(Cl)ccc2n1 (configuration not stated)	–	–	10.2	61.9	81.3
13.3	–	–	–	–	Oc1nc(NCc2ccccc2)nc2ccc(Cl)cc12	94.8	98.1	82.5	–	–
44.1	12.1	37.2	37.3	46.4	CC(C)Nc1nc(O)c2cc(I)ccc2n1	77.6	41	12.2	90.9	93.7
23.6	8.9	–	–	–	CCC(C)Nc1nc(O)c2cc(I)ccc2n1 (configuration not stated)	–	–	11.2	77.5	94.9
15.1	2.1	–	–	–	C[C@H](Nc1nc(O)c2cc(Cl)ccc2n1)C1CCCCC1	102	66.5	8.9	43.6	–
30.4	4.1	–	–	–	CC(C)C(C)Nc1nc(O)c2cc(I)ccc2n1 (configuration not stated)	–	–	30.6	87.7	94.7
–	43.7	–	–	–	Oc1nc(NCc2ccccc2)nc2ccccc12	97.2	47.4	61.8	–	–
23.9	2.2	–	–	–	Oc1nc(NCC2CCCCC2)nc2ccc(Cl)cc12	86	80.3	26.5	90.1	–
> 300	19.3	> 300	85.8	163	CC1=Nc2ccc(Cl)cc2S(=O)(=O)N1 [DIAZOXIDE]	93.8	76.3	28.8	70	78.9
9.2	0.5	16	10.4	42.5	CC(N/C(=N\C#N)Nc1ccncc1)C(C)(C)C (configuration not stated) [PINACIDIL ANHYDROUS]	58.1	35.5	92.1	96	97.8
